Active and inactive are the calls of the source. The rule behind the calls is not given here.
What was measured:
[1] = Ratio of drug uptake in Sprague-Dawley rat brain to plasma at 48 mg/kg, ip after 30 mins by LC-MS/MS analysis; type: ADME, organism-based; conditions: read-out: BPR
In short: (§1)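 Nine female SD rats, three per time point, single ip dose of 48 mg/Kg. At 0.5, 2 and 4 h rats were anesthetized with CO2. Heart blood was taken into EDTA-K2 and centrifuged 1500 g, 10 min, for plasma. Brain was weighed and homogenized 1:5 in 20% methanol-water. LC-MS/MS on a C18 column. Mean of 3.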

Rattus norvegicus [2] = test: Reversal of reserpine-induced inhibition of neurogenesis in ip dosed Sprague-Dawley rat hippocampus administered twice daily for 2 weeks by EDU-incorporation assay; type: functional, organism-based
In short: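 Rats given EDU 8 mg/kg twice in 1 day and sacrificed 96 h later. Brains shock-frozen and sectioned, washed with 2 mg/mL glycine and PBS, stained with 1X Click-iT solution for 30 min, washed with 0.5% Triton X-100. Counterstained with 1X Hoechst 33342 for 30 min, then imaged by fluorescence microscopy. n=5.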

[3] = molecular target: T1, Sphingomyelin phosphodiesterase (Homo sapiens, UniProt P17405); test: Inhibition of human Huh7 cell derived acid sphingomyelinase using NBD-sphingomyelin as substrate after 30 mins by fluorescence based assay
T1 sequence (P17405 whole entry): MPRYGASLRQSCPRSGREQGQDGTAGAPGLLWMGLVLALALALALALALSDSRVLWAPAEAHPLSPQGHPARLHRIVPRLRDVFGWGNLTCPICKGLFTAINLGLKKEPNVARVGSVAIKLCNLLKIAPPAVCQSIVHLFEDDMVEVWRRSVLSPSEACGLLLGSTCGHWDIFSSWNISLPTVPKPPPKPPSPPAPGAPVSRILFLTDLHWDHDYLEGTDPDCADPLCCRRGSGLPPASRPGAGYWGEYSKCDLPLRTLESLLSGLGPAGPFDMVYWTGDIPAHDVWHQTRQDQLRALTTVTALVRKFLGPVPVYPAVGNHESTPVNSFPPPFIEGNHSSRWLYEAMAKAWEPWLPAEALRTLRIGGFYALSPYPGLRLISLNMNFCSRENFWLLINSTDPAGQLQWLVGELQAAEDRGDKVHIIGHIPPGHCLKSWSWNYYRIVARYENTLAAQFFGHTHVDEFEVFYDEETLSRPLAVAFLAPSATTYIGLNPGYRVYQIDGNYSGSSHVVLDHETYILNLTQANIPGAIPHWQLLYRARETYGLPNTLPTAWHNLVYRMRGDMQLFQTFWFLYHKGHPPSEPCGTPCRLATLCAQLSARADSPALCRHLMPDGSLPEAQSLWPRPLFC
In short: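 Cultured cells were lysed in 25 mM Tris-HCl pH 7.4, 5 mM EDTA, sonicated and cleared at 300 g. 400 μg protein incubated with NBD-sphingomyelin in 100 mM sodium acetate pH 4.7, 1% Triton X-100, 40 mM CaCl2, 100 μM ZnCl2. Inhibitors added in DMSO, 37 °C, 30 min. Stopped with chloroform/methanol 2:1; NBD-ceramide fluorescence after TLC.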

NIH3T3 = test: Cytotoxicity against mouse NIH/3T3 cells assessed as reduction in cell viability after 24 hrs by MTT assay; type: cell-based; conditions: Mus musculus, NIH3T3, 24 h
In short: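 NIH3T3 cells in DMEM with 10 % FBS at 37 °C, 5 % CO₂, grown overnight, then inhibitor added for 24 h; viability read by MTT.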

[4] = Ratio of drug uptake in Sprague-Dawley rat brain to plasma at 48 mg/kg, ip after 2 hrs by LC-MS/MS analysis; type: ADME, organism-based; conditions: read-out: BPR; in short: as §1
Rattus norvegicus [5] = test: Antidepressant activity in Sprague-Dawley rat model of reserpine-induced depression assessed as increase in times passing the grid at 6 to 24 mg/kg, ip administered twice daily for 2 weeks measured for 5 mins by open field test; type: functional, organism-based
In short: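 Female SD rats (6-8 weeks, 200 g) given reserpine 4 mg/Kg ip daily to induce depression; test agent in 5% DMSO, 2% Tween 80, 5% glucose, ip twice daily for two weeks. Open field: 100×100 cm box, 25 squares, walls about 42 cm, tested 7:30–12:00. Rat placed in central square; centre time, grid crossings, rearing and grooming recorded over 5 min. n=8, mean ± SD.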

Rattus norvegicus [6] = test: Antidepressant activity in ip dosed Sprague-Dawley rat model of reserpine-induced depression assessed as increase in sugar consumption treated twice daily for 2 weeks measured after 2 days of […] followed by 20 hrs water depletion and fasting by sugar water preference test; type: functional, organism-based
In short: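 Reserpine model (4 mg/Kg ip daily) in female SD rats, treated ip twice daily for two weeks in DMSO/Tween 80/glucose vehicle. Drinking water replaced with 10% sucrose for 48 h, then food and water withheld for 20 h. Rats then given 10% sucrose and intake volume measured. n=8, mean ± SD.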

[7] = Drug concentration in Sprague-Dawley rat plasma at 48 mg/kg, ip after 4 hrs by LC-MS/MS analysis; type: ADME, organism-based; in short: as §1
[8] = Drug concentration in Sprague-Dawley rat brain at 48 mg/kg, ip after 0.5 hrs by LC-MS/MS analysis; type: ADME, organism-based; conditions: read-out: Drug uptake; in short: as §1

SMILES: O=C(NO)c1cc(OCc2ccc(-c3ccc(Cl)cc3)cc2)no1
- Kp at 0.5 h [1]: 2.94
- Activity (Rattus norvegicus [2]): Dose-dependent effect
- IC50 [3]: 0.32 µM
- IC50 (NIH3T3): 161 µM
- Kp at 2 h [4]: 6.49
- Activity (Rattus norvegicus [5]): Active
- Activity (Rattus norvegicus [6]): Dose-dependent effect
- concentration at 4 h [7]: 144 ng/mL
- concentration at 0.5 h [8]: 2120 ng/g

Reference: ChEMBL document CHEMBL4376888, “Discovery of Potent, Selective, and Direct Acid Sphingomyelinase Inhibitors with Antidepressant Activity” (J Med Chem, 2020)
